Tests used:
[1] = Oral bioavailability in Beagle dog at 5.2 mg/kg; type: ADME, organism-based, Canis lupus familiaris; conditions: in vivo
Outline: (§1)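 Single IV (about 1 mg/kg) and oral (about 5 mg/kg) doses in rat, cynomolgus monkey and dog; CL, t1/2, Vss, Cmax, tmax, AUC and oral bioavailability F derived from plasma concentration-time data.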

[2] = Half-life in cynomolgus monkey at 1 mg/kg, iv; type: ADME, organism-based, Macaca fascicularis; conditions: in vivo; outline: as §1
[3] = AUC in Sprague-Dawley rat at 4.4 mg/kg, po; type: ADME, organism-based; conditions: in vivo; outline: as §1
Cytochrome P450 2C19 = Cytochrome P450 2C19 (Homo sapiens, UniProt P33261); experiment: Inhibition of human CYP2C19; type: ADME
Cytochrome P450 2C19, sequence (P33261 whole entry): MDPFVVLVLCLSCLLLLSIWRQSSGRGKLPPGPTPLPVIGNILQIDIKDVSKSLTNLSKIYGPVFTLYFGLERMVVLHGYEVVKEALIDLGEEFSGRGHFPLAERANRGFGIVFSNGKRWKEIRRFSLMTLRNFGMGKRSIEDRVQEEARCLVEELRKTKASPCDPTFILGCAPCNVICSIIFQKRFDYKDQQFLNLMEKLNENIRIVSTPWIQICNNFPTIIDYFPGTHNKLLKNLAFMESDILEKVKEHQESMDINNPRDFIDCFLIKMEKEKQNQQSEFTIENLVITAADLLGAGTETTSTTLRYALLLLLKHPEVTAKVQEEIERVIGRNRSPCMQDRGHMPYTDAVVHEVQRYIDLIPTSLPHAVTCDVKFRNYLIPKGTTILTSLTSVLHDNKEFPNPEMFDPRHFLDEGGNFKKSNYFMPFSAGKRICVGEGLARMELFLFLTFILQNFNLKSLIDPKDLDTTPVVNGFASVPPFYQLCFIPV

CHO [4] = experiment: Genotoxicity in CHO cells at up to 0.36 mM after 22.5 hrs in absence of metabolic activators by micronucleus assay; type: toxicity, cell-based, Cricetulus griseus; conditions: chinese hamster
Outline: (§2)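 Cytokinesis-blocked micronucleus test in cultured CHO cells: up to 1.4 mM (500 µg/mL) for 3 h with metabolic activation, or up to 0.36 mM for 22.5 h without activation.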

CHO [5] = experiment: Genotoxicity in CHO cells at 1.4 mM after 3 hrs in presence of metabolic activators by micronucleus assay; type: toxicity, cell-based, Cricetulus griseus; conditions: chinese hamster, 1400 µM; outline: as §2
[6] = Tmax in Beagle dog at 5.2 mg/kg, po; type: ADME, organism-based, Canis lupus familiaris; conditions: in vivo
[7] = Volume of distribution at steady state in Beagle dog at 1 mg/kg, iv; type: ADME, organism-based, Canis lupus familiaris; conditions: in vivo, read-out: Vdss
[8] = Half-life in Beagle dog at 1 mg/kg, iv; type: ADME, organism-based, Canis lupus familiaris; conditions: in vivo; outline: as §1
[9] = Cmax in Sprague-Dawley rat at 4.4 mg/kg, po; type: ADME, organism-based; set-up: dose 4.4 mg/kg, route oral; conditions: in vivo; outline: as §1
[10] = Volume of distribution at steady state in cynomolgus monkey at 1 mg/kg, iv; type: ADME, organism-based, Macaca fascicularis; conditions: in vivo, read-out: Vdss
[11] = Clearance in Sprague-Dawley rat at 1 mg/kg, iv after 4 hrs; type: ADME, organism-based; conditions: in vivo
Outline: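 Male Sprague-Dawley rats given 1 mpk IV in PEG400/ethanol (90:10); blood sampled at 5 and 30 min and 1, 2 and 4 h post-dose; clearance from plasma profile.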

[12] = Permeability across basolateral to apical side in human Caco2 cells at 3 uM; type: ADME, cell-based; conditions: Caco-2, read-out: permeability
Outline: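 Caco-2 monolayer permeability at 3 µM, apical-to-basolateral and basolateral-to-apical, reported in nm/sec.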

[13] = Cmax in dog in 12 month toxicology study; type: ADME, organism-based, Canis lupus familiaris; conditions: in vivo
[14] = Protein binding in human plasma; type: ADME, cell-free; conditions: read-out: PPB (converted)
[15] = Volume of distribution at steady state in Sprague-Dawley rat at 0.87 mg/kg, iv; type: ADME, organism-based; conditions: in vivo, read-out: Vdss
[16] = Cmax in Beagle dog at 5.2 mg/kg, po; type: ADME, organism-based, Canis lupus familiaris; set-up: dose 5.2 mg/kg, route oral; conditions: in vivo; outline: as §1
Cytochrome P450 2D6 = Cytochrome P450 2D6 (Homo sapiens, UniProt P10635); experiment: Inhibition of human CYP2D6; type: ADME
Cytochrome P450 2D6, sequence (P10635 whole entry): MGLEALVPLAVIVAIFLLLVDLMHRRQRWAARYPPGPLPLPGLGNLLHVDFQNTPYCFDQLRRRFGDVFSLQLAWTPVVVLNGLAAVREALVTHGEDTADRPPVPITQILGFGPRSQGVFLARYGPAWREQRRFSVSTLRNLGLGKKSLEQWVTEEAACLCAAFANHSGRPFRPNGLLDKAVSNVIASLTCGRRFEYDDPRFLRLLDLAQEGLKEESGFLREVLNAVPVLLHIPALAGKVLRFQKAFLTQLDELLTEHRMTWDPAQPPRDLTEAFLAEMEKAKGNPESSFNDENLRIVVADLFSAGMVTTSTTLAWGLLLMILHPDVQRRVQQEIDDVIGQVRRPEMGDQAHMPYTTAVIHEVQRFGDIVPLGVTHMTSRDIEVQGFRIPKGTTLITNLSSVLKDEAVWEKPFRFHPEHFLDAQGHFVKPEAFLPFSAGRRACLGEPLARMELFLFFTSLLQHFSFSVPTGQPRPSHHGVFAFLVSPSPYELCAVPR

[17] = Protein binding in dog plasma; type: ADME, cell-free, Canis lupus familiaris; conditions: read-out: PPB (converted)
Homo sapiens [18] = experiment: Toxicity in normal healthy human at 200 to 1200 mg, po, administered as single dose; type: organism-based; conditions: in vivo
Outline: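 Human subjects received single oral doses of 200, 600, 800 or 1200 mg and were monitored for clinically significant adverse events.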

Canis familiaris = species: Canis familiaris; experiment: Toxicity in dog assessed as occurence of convulsions; type: organism-based, Canis lupus familiaris; conditions: in vivo
[19] = Oral bioavailability in Sprague-Dawley rat at 4.4 mg/kg; type: ADME, organism-based; conditions: in vivo; outline: as §1
[20] = Half-life in Sprague-Dawley rat at 0.87 mg/kg, iv; type: ADME, organism-based; conditions: in vivo; outline: as §1
[21] = Lipophilicity, log D of the compound at pH 6.5; type: physicochemical; conditions: buffer
Outline: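 LogD determined experimentally at pH 6.5.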

[22] = AUC in Beagle dog at 5.2 mg/kg, po; type: ADME, organism-based, Canis lupus familiaris; conditions: in vivo; outline: as §1
[23] = Clearance in cynomolgus monkey at 1 mg/kg, iv; type: ADME, organism-based, Macaca fascicularis; conditions: in vivo; outline: as §1
[24] = Drug metabolism in dog liver microsomes assessed as CYP-mediated metabolism by measuring compound half life; type: ADME, Canis lupus familiaris
Outline: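 Microsomal stability with NADPH (CYP-dependent) in rat, cynomolgus, dog and human microsomes; half-life in min.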

Homo sapiens [25] = species: Homo sapiens; experiment: Inhibition of human p-gp assessed as decrease in [3H]-digoxin transport at 10 uM
[26] = Drug uptake in normal healthy human at 600 mg, po qd after 24 hrs; type: ADME, organism-based; conditions: in vivo, read-out: Drug uptake
Outline: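 Healthy volunteers given 600 mg orally once daily; mean plasma concentration measured 24 h post-dose (C24h).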

Cytochrome P450 1A2 = biological target: T1, Cytochrome P450 1A2 (Homo sapiens, UniProt P05177); experiment: Inhibition of human CYP1A2; type: ADME
T1 sequence (P05177 whole entry): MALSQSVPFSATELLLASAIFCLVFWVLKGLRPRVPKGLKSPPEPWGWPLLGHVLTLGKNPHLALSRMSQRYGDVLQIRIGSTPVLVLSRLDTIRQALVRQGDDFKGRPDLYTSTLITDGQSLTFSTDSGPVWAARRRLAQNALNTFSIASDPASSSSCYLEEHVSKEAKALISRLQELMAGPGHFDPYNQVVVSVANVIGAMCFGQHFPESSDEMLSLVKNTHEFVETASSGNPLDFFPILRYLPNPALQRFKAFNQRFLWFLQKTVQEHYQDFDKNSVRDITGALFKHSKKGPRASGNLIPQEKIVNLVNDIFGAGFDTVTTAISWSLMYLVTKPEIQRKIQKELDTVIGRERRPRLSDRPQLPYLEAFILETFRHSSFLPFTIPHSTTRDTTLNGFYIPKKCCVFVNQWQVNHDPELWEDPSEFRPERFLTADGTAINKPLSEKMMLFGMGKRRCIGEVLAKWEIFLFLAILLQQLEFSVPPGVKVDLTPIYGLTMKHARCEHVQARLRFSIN

bioavailability [1]: 129%
half-life [2]: 6.5 h
AUC [3]: 19.1 µM·h
IC50 (Cytochrome P450 2C19): > 40 µM
Tmax [6]: 0.25 h
Vd [7]: 0.45 L/kg
half-life [8]: 6 h
Cmax [9]: 4.51 µM
Vd [10]: 0.87 L/kg
clearance [11]: 9.6 mL/min/kg
Papp B→A at 3 µM [12]: 24 ×10⁻⁶ cm/s
fraction unbound [14]: 0.024
Vd [15]: 0.86 L/kg
Cmax [16]: 72.8 µM
IC50 (Cytochrome P450 2D6): > 40 µM
fraction unbound [17]: 0.015
bioavailability [19]: 86%
half-life [20]: 4 h
logD [21]: 2.02
AUC [22]: 162 µM·h
clearance [23]: 6.8 mL/min/kg
half-life [24]: 1.78 h
inhibition (Homo sapiens [25]): 5%
concentration at 24 h [26]: 340 ng/mL
IC50 (Cytochrome P450 1A2): > 40 µM
SMILES: CC1(C)OCCn2c1nc(C(=O)NCc1ccc(F)cc1)c(O)c2=O
Activity (CHO [4]): Non-Toxic
Activity (CHO [5]): Non-Toxic
Cmax at 12 month [13]: ≥ 67000 ng/mL
Activity (Homo sapiens [18]): Non-Toxic
Activity (Canis familiaris): Toxic
